# Experimental data from different studies.
# Lines come from different studies, so protocols differ.
# Dihydroorotate dehydrogenase (quinone), mitochondrial: Dihydroorotate dehydrogenase (quinone), mitochondrial (Rattus norvegicus, UniProt Q63707)
# CYP2D6: Cytochrome P450 2D6 (CYP2D6, Homo sapiens, UniProt P10635)
Compound,target,test,test system,setting,quantity,value
CCNC(=O)/C=C/c1cccc(Br)c1,"Sodium-dependent neutral amino acid transporter B(0)AT1 (SLC6A19, Homo sapiens, UniProt Q695T7)","transporter uptake, inhibitor, radiometric",,,IC50,0.84 µM
Cn1nc2c(=O)n(C3CC3)ncc2c1[C@](O)(c1cnc(C(F)(F)F)c(Cl)c1)C(F)(F)F,"Dihydroorotate dehydrogenase (quinone), mitochondrial","enzyme activity, inhibitor, absorbance",,,IC50,> 30 µM
C=C(F)C(=O)N1CCN(c2nc(OC[C@@H]3CCCN3C)nc3c2CCN(c2cccc4cccc(Cl)c24)C3)C[C@@H]1CC#N,CYP2D6,"enzyme activity, inhibitor","human, liver microsomes",,Ki,26.4 µM
Nc1ccccc1NC(=O)c1ccc(CNc2ccc(NC3=C(Cl)C(=O)c4cccnc4C3=O)cc2)cc1,"Histone deacetylase 3 (HDAC3, Homo sapiens, UniProt O15379)","enzyme activity, inhibitor",,,IC50,0.716 µM
Cn1nc2c(=O)n(C3CC3)ncc2c1[C@](N)(c1ccc(C(F)(F)F)c(Cl)c1)C1CC1,"Dihydroorotate dehydrogenase (quinone), mitochondrial","enzyme activity, inhibitor, absorbance",,,IC50,6.2 µM
O=C1CCC(=O)N1Cc1cc2nccc(-c3cc(Cl)cc4c3N([C@@H]3CNC5(CCC5)C3)CCC4)c2s1,"Ubiquitin carboxyl-terminal hydrolase 7 (USP7, Homo sapiens, UniProt Q93009)","binding, SPR",,,Kd,0.1 nM
Cc1nn(CCc2ccccc2)c2ncc(C(=O)NCc3cccnc3)c(Cl)c12,"Prolyl endopeptidase (PREP, Homo sapiens, UniProt P48147)","enzyme activity, inhibitor, fluorescence",,,IC50,14 µM
Cc1ccc2[nH]c(=O)c(CNC3CCCCC3)cc2c1,"Alpha-1B adrenergic receptor (ADRA1B, Homo sapiens, UniProt P35368)",ligand displacement in cells,,,Ki,0.155 µM
Cn1nc2c(=O)n(C3CC3)ccc2c1[C@](O)(c1cnc(C(F)(F)F)c(Cl)c1)C(F)(F)F,"Dihydroorotate dehydrogenase (quinone), mitochondrial","enzyme activity, inhibitor, absorbance",,,IC50,16 µM
C[C@@H]1CN(c2ccc(-c3cc(C(=O)NCCCNC(=O)/C=C/c4[nH]cc(C(=O)N[C@@H](CC(N)=O)c5ccc(F)c(Cl)c5)c4-c4ccc(Cl)cc4F)ccc3F)cc2NC(=O)c2c[nH]c(=O)cc2C(F)(F)F)C[C@H](C)N1C,"DDB1- and CUL4-associated factor 1 (DCAF1, Homo sapiens, UniProt Q9Y4B6)","binding, SPR",,,Kd,15.2 nM
COc1cc(O)c2c(c1)C(=O)c1cc(C)cc(O)c1C2=O,CYP2D6,"enzyme activity, inhibitor","human, liver microsomes",pH 7.4,Ki,8.66 µM
Cc1ccc(C(=O)Nc2ccc(CN3CCN(C)CC3)c(C(F)(F)F)c2)cc1C#Cc1cnc2cccnn12,"Calmodulin-domain protein kinase 1, putative (Cryptosporidium parvum, UniProt A3FQ16)","enzyme activity, inhibitor",,,IC50,> 1 µM
